# Only some compounds are listed: those with a hit (about 2.9% of all), similar ones and a draw of the others.
# PGC1a acetyl inh: lowers PGC1a acetylation signal in U2OS cells. AID 651687. inhibition, % at 15.6 µM. AlphaScreen anti-acetyl-lysine; with virally co-expressed GCN5 acetyltransferase. 350,000 tested, 0.17% active;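 active means every replicate shows inhibition of at least 40%; inconclusive means mean inhibition at least 40% but some replicate below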;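 further: 0% = neutral control wells and 100% = positive control wells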
# PglD inh: blocks C. jejuni PglD acetyltransferase activity | purified PglD enzyme, DTNB colorimetric CoA detection | 360,000 tested, 0.098% active | AID 602405 | inhibition, % at 12.5 µM; in the data active means inhibition above about 16%, passing the limit was not always enough; inconclusive means no clear call, values can overlap the other calls
# rRNA inh HTS: inhibits bacterial ribosomal RNA function over humanized ribosomes; E. coli WT GFP vs humanized-ribosome RFP mutants, fluorescence, 24 h; hits give low values; DMSO median 0, no signal -100; GFP signal change (wild-type ribosome), % (test concentration not listed); 350,000 tested, 1.6% active; AID 720706;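 active means significant combined selectivity score with lowered wild-type GFP, culture density cut under 30%, mutant RFP and density less affected; inactive means any of these conditions unmet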
# Vif imaging: HIV Vif inhibition. HEK293T cells, Vif self-association by quenched fluorescence, imaging, 24 h. inhibition, % at 7.49 µM. 340,000 tested, 0.35% active. AID 602346; in the data active means inhibition above about 50%, passing the limit was not always enough; inconclusive means no clear call, values can overlap the other calls; inactive means below about 31%
# FGF22 binding: FGF22 (human) thermal shift binding | activity (Tm shift, normalised), % at 9.99 µM | Q9HCT0 | AID 651658 | recombinant FGF22 thermal shift, SYPRO orange fluorescence; percent of sucrose octasulfate shift, DMSO zero | 340,000 tested, 1.5% active;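 active means mean Tm shift, scaled 0 neutral to 100 positive control, at about 1.3% or above, every replicate too, limit read from the data; inconclusive means no clear call, values can overlap the other calls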
# Target sequence (Q9HCT0 whole entry, looked up): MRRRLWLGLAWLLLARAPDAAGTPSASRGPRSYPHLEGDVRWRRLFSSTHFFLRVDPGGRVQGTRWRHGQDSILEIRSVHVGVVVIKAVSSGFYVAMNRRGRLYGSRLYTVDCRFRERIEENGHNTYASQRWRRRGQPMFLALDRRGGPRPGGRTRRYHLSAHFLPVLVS
# Cneo AK release: Cryptococcus neoformans lysis via adenylate kinase release; 360,000 tested, 0.2% active; lysis activity, % at 15 µM; C. neoformans lysis, adenylate kinase release luminescence, 4 h; normalised: neutral wells 0, clomiphene wells 100;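 active means mean lysis activity across replicates of at least 80%, whatever share of replicates individually reach that level; inactive means mean lysis activity below 80%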
#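 Assay system: C. neoformans cells. Amount: yeast cell density of 5 × 10^6 cells/mL. Technique: AK luminescence. Buffer or medium: YPD. Times: static 4 h at 37 °C with compound, 1 h detection. Dosing: single-point compound dose. Read-out: lysis from increased AK signal.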
# Numbers without * were called inactive; ? = inconclusive; / = no result shown; + = active, no number.
SMILES,PGC1a acetyl inh,PglD inh,rRNA inh HTS,Vif imaging,FGF22 binding,Cneo AK release
CCCNC(=O)N1[C@H](CNC(=O)c2ccccc2)[C@@H](c2ccccc2)[C@@H]1CO,2,-2,-6,/,0,0
Cn1c(=O)c2cc(NC(=S)NCc3ccccc3F)ccc2n1Cc1cccc(C(F)(F)F)c1,/,1,-3,-21,3.9*,-1
CC1=CC(C)C2(CO)COC(c3cccnc3)C1C2C (stereo not drawn),/,/,8,0,43*,/
COc1ccc(OC)c(/C=C/c2nc3ccccc3[nH]c2=O)c1,/,-1,6,+,0,-1
C[C@H]1CN([C@@H](C)CO)C(=O)c2ccccc2-c2ccccc2CO[C@H]1CN(C)C(=O)c1ccncc1,-6,1,3,/,0,0
O=C(N/N=C/c1cc(Br)c(O)c(Br)c1)C1CC1,/,5,-8,-8,1,-2
C[C@H](NC(=O)N(C)C[C@@H]1OCc2ccccc2-c2c(n(C)c3ccccc23)C(=O)N([C@H](C)CO)C[C@H]1C)c1ccccc1,-3,/,-2,/,/,/
Cc1ccc(/C=N/NC(=O)c2nnn(-c3nonc3N)c2CSc2ccccc2)o1,4,0,-10,5,43*,0
O=C(CSc1nc(C2CCCCC2)nc2ccccc12)N1CCCC1,/,/,-18*,14,0,/
CCOc1cc(CO)cc(Br)c1OCC(=O)O,-2,/,/,-6,/,/
CCCCC1(C)OC(=O)C(=Cc2ccc(-c3ccc(Cl)c(C(=O)O)c3)o2)C(=O)O1 (stereo not drawn),/,/,6,-3,3.8*,/
CCN(C(=O)COC(=O)c1cc(-c2ccc(C)o2)nc2ccccc12)C1CCS(=O)(=O)C1 (stereo not drawn),-2,/,14,2,0,/
CCC(=O)N1[C@@H]2c3ccc(C4=CCCC4)c(=O)n3C[C@@H]2[C@@H](CO)[C@@H]1C(=O)NC1CCC1,/,0,5,/,0,-4
O=C(c1cccs1)N1CCCc2ccccc21,-2,-7,-24*,7,0,-1
CCCN(C)C[C@@H]1Oc2cc(-c3cncnc3)ccc2S(=O)(=O)N([C@@H](C)CO)C[C@@H]1C,-5,16*,1,/,/,/
CCCC(=O)NC1=C(Cl)C(=O)c2ccccc2C1=O,/,/,/,98*,0,/
COc1cccc(Nc2nc3cc(OC)ccc3cc2C#N)c1,/,/,11,-5,0,/
Cn1c(=O)c(Cc2ccccc2)c(O)c2ccccc21,5,1,0,/,0,4
COc1ccc(CCNC(=O)c2ccc(-c3ccc([N+](=O)[O-])cc3Cl)o2)cc1,/,-3,-23*,0,0,-3
S=c1[nH]nc(-c2ccc(Br)cc2)n1-c1ccc2c(c1)OCCO2,0,/,-14*,2,0,/
Nc1cc(C(=O)OCC(=O)N2CCOCC2)ccc1Cl,/,-5,13,24,-1,0
Oc1ccc(N=Nc2ccc3c(c2)OCCO3)c(O)c1,-5,6,-38*,5,0,0
CSc1nc2c([nH]1)c(=S)n(C)c(=O)n2C,9,-8,1,6,43*,-2
COC(=O)[C@]1(C)N[C@H](CN(C)C(=O)c2ccccc2)[C@@H]2C(=O)N(Cc3ccccc3)C(=O)[C@@H]21,/,-6,4,3,0,-1
COc1ccccc1CN1CC[C@H]2[C@H](CO)Nc3ccc(-c4ccc(C(=O)N(C)C)cc4)cc3[C@H]21,-20,10,-9,/,0,-1
SMILES,PGC1a acetyl inh,PglD inh,rRNA inh HTS,Vif imaging,FGF22 binding,Cneo AK release
Cc1ccc(SCC(=O)Nc2cc([N+](=O)[O-])ccc2O)cc1,-15,/,-13,-3,43*,/
CCN(CCn1cccn1)C(=O)CC1C(=O)NCCN1Cc1cc(OC)cc(OC)c1 (stereo not drawn),/,/,12,2,44*,/
O=C(O)c1ccc(C2SCC(=O)N2Cc2ccco2)cc1 (stereo not drawn),-2,2,11,6,1.5*,5
Cc1ccccc1-c1ccc([C@H]2[C@@H](CO)N3CCCCN(S(=O)(=O)c4cn(C)cn4)C[C@H]23)cc1,-4,-2,-2,/,0,1
Oc1ccc(-c2csc(Nc3ncccn3)n2)cc1O,5,/,-30*,11,0,/
C[C@H]1CN([C@@H](C)CO)C(=O)Cc2cc(NC(=O)C3CC3)ccc2O[C@@H]1CN(C)C(=O)Nc1cccc2ccccc12,3,-1,4,/,0,111*
CC(C)C(c1nnnn1Cc1cccs1)N1CCN(C2CCCC2)CC1 (stereo not drawn),-6,-4,/,22,/,-1
Oc1ccc(NC(=S)N=Nc2c(O)[nH]c3ccc(Br)cc23)cc1,14,-5,-23*,-8,0,4
Clc1ccc(C2Nc3cccc4cccc(c34)N2)cc1Cl,/,-5,11,58*,0,-1
COc1cc(C(=O)NC2CCCCC2)ccc1OCc1ccc(Cl)cc1Cl,/,/,7,-2,43*,/
COc1ccccc1/C=C/C(=O)OCCCN(C)C,/,/,/,2,44*,/
CCOc1ccc(N(CC(=O)NCc2cccnc2)S(=O)(=O)c2ccc(F)cc2)cc1,/,-4,1,2,0,-1
COc1ccc(CC(=O)Nc2cc(S(=O)(=O)N3CCOCC3)ccc2N2CCOCC2)cc1,/,/,4,-2,43*,/
NC1=NC(=Nc2cccc(S(N)(=O)=O)c2)c2ccccc21,/,-4,7,1,0,2
O=C1C=C(O)c2cccc(O)c2C1=O,5,3,/,-2,0,2
CC(=O)N(C)C[C@@H]1Oc2ccc(NS(C)(=O)=O)cc2CC(=O)N(C)C[C@H]1C,/,/,-1,/,/,/
